Compound activity as filed in PubChem BioAssay.
EBI2 antag: EBI2 receptor antagonists, beta-arrestin recruitment, primary screen, cell-based, luminescence, 7a,25-OHC stimulation, uHTS; 360,000 tested, 0.81% active; inhibition, % at 5 µM; G-protein coupled receptor 183 (Homo sapiens), P32249; 7a,25-OHC stimulated; in the data active = inhibition above about 38%;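 note: enzyme fragment complementation signal reports receptor beta-arrestin coupling in cells; 0% = agonist plus DMSO wells and 100% = wells without agonist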
MC4R barr agon: MC4R agonists recruiting beta-arrestin, primary screen, cell-based, luminescence, agonist arm of biased-ligand search. activation, % at 8.9 µM. 360,000 tested, 0.98% active. U2OS MC4R beta-arrestin complementation; percent of melanotan II response, DMSO zero. Melanocortin receptor 4 (Homo sapiens), P32245;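 active = activation above a per-plate cutoff, the mean activation of sample wells on that plate plus 3 SD, cut at about 8% in these data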
Target sequence (P32245 whole entry, looked up): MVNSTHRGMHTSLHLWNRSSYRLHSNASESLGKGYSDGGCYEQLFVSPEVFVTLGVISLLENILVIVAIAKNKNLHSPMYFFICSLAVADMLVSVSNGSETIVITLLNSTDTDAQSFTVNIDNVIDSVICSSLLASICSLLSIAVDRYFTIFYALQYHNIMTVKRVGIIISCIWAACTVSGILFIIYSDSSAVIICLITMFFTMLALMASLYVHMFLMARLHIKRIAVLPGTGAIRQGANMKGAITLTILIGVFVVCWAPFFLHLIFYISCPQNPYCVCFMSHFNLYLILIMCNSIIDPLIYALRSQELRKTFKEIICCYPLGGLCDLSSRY
MC4R antagonist: MC4R antagonists of cAMP signaling, primary screen, cell-based, TR-FRET, antagonist arm of biased-ligand search; Melanocortin receptor 4 (Homo sapiens), P32245; MC4R-expressing cells, MTII-stimulated cAMP, LANCE TR-FRET; inhibition, % at 6.5 µM; 360,000 tested, 0.48% active; AID 540295, 2011;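 active = inhibition above its plate's cutoff, the mean of tested wells on that plate plus 3 SD, cut at about 29% in these data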;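 note: 0% = Melanotan II alone and 100% = Melanotan II plus saturating MCL0020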
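system = U2OS cells with stable human MC4R expression | also added = Melanotan II challenge after compound preincubation | dosing = one concentration, 6.5 µM nominal | incubation = compound 30 min, challenge 1 h, detection 1 h | measured by = TR-FRET with Eu-cAMP and labeled anti-cAMP, 671 nm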
m5-HT2A agonist: mouse Htr2a agonists via beta-arrestin recruitment, primary screen, cell-based, luminescence; 5-hydroxytryptamine receptor 2A (Mus musculus), P35363; CHO-K1 mHTR2A beta-arrestin complementation; percent of 30 µM serotonin response; activation, % at 7.6 µM; 360,000 tested, 0.66% active; AID 624169, 2012;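 active = activation above a run cutoff, the mean activation of all tested compounds plus 3 SD, cut at about 14% in these data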;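 note: 0% = plate median of compound wells and 100% = 30 µM serotonin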
MC4R barr conf: MC4R beta-arrestin agonists, retest, confirmation, cell-based, luminescence, U2OS; shares compounds with MC4R barr agon; U2OS MC4R beta-arrestin recruitment; scaled DMSO 0%, Melanotan II 100%; activation, % at 8.9 µM; 2,400 tested, 31% active; AID 602192, 2012;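 active = mean activation across replicates above the hit cutoff set in the earlier primary screen, cut at about 8% in these data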
MOR DOR agonist: agonists of MOR-DOR heterodimerization, counter-screen for MC4R biased agonist project, cell-based, luminescence. U2OS PathHunter beta-arrestin, beta-gal luminescence; percent of deltorphin B response, DMSO zero. 2,400 tested, 5.8% active. activation, % at 9.2 µM. shares compounds with MC4R barr agon;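 active = mean activation across replicates exceeds the hit threshold derived in the earlier primary screen, cut at about 18% in these data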;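 note: 100% = deltorphin B at 0.9 µM final and 0% = DMSO alone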
The depositor's hits bear a star; . = not tested or not shown. A selection: hits, their analogues and other compounds. The true share with any hit is near 2.8%.

SMILES	EBI2 antag	MC4R barr agon	MC4R antagonist	m5-HT2A agonist	MC4R barr conf	MOR DOR agonist
CCn1c2ccccc2c2cc(CNCc3ccc(OC)cc3OC)ccc21	-16	41*	2	-3	52*	21*
CC(C)Oc1ccc(/C=C/C(=O)NCC2COc3ccccc3O2)cc1 (stereo not given)	8	10*	4	3	1	3
CCOc1ccc(NC(=NCc2ccc3c(c2)OCO3)SC2CC(=O)N(c3ccccc3)C2=O)cc1 (stereo not given)	34	18*	1	-1	7	7
CCn1c(SCC(=O)c2ccc(O)c(O)c2)nnc1-c1ccc(C)cc1	8	-2	2	-4	.	.
COc1cc2nc(Nc3ccc(C)c(Cl)c3)nc(N)c2cc1OC	0	11*	0	-1	18*	13
CC(=O)Nc1ccc(NC(=S)NC(=O)c2ccc(-c3ccccc3)cc2)cc1	35	36*	6	8	4	6
CCOC(=O)c1nn(-c2ccc(F)cc2)c(=O)cc1OCC(=O)Nc1ccc(OCC)cc1	-2	-3	13	-3	.	.
O=C(COc1ccc(Cl)cc1Cl)Nc1noc2ccccc12	3	11*	5	-5	2	5
CCOc1ccc(N(CC(=O)Nc2ccc(F)c(F)c2)S(=O)(=O)c2c(C)noc2C)cc1	7	9.6*	-1	-4	1	7
Clc1ccc(-c2nc3nc4ccccc4nc3n2Cc2ccco2)cc1	25	20*	-1	4	-2	4
COC(=O)[C@@]1(Cc2ccc(OC)cc2)[C@H]2c3cc(C(=O)N4CCCC4)n(CCc4c[nH]c5ccccc45)c3C[C@H]2CN1C(=O)c1ccccc1	38	.	.	4	.	.
COc1ccc(CCN2C(=O)c3ccncc3C2=O)cc1OC	-4	14*	7	5	1	3
CCOc1ccc(/C=N/OCC(=O)Nc2ccc(OCc3ccccc3)cc2)cc1OC	2	13*	12	0	8.2*	2
Cc1c(C(=O)NCc2ccccc2C(F)(F)F)sc(=O)n1Cc1ccc(S(=O)(=O)N(C)C)cc1	8	-2	7	0	.	.
CCc1ccc(NC(=O)COc2ccc(/C=C(/C#N)c3nc4ccccc4[nH]3)cc2OC)cc1	4	69*	1	2	17*	23*
CN=C(NC(=O)Nc1c(C)cccc1C)NC(=O)Nc1c(C)cccc1C	-2	-3	6	4	.	.
O=S(=O)(Nc1ccccc1-c1ccccc1)c1ccccc1	9	-2	3	-5	.	.
CC1CC(C)CN(C(=O)c2ccc(S(=O)(=O)N3CC(C)CC(C)C3)cc2)C1 (stereo not given)	-11	0	8	-1	.	.
CCCCC(=O)Nc1cccc(NC(=S)NC(=O)Cc2ccccc2)c1	12	1	-10	0	.	.
COc1ccc(C(=O)CSc2nnc(CNc3ccc(C)cc3C)o2)cc1	27	11*	9	0	11*	12
COc1ccc(C(C(=O)Nc2c(C)cccc2C)N2CCN(C)CC2)cc1 (stereo not given)	-11	.	.	12	.	.
C=CC[C@H](CC(=O)N[C@H](CO)Cc1ccccc1)C(=O)N[C@H](COC(=O)[C@H](CC=C)CC(=O)OC(C)(C)C)Cc1c[nH]c2ccccc12	11	22*	8	-1	1	3
Cc1nn(CCc2nc(-c3ccco3)cs2)c2[nH]c(=O)cc(C(F)(F)F)c12	7	0	6	6	.	.
CS(=O)(=O)c1ccc(C(=O)OCC(=O)Nc2cccnc2Cl)cc1[N+](=O)[O-]	-5	-1	-6	2	.	.
Cc1ccc(NC(=O)c2ccc(NCCCN3CCOCC3)c([N+](=O)[O-])c2)cc1Cl	19	-1	-7	-7	.	.
SMILES	EBI2 antag	MC4R barr agon	MC4R antagonist	m5-HT2A agonist	MC4R barr conf	MOR DOR agonist
COC(=O)[C@@]1(Sc2ccc(C)cc2)CC(=O)N(c2ccccc2)[C@@H]1c1ccccc1	-31	.	.	3	.	.
CCOC(=O)/C(C#N)=C(C)/C=C1\Sc2ccccc2N1CC	-19	18*	-16	9	15*	2
Cc1ccc(C2Nc3ccccc3C(=O)N2CCCN2CCOCC2)cc1 (stereo not given)	-1	0	1	3	.	.
COc1ccc(C(CC(=O)O)c2ccc3c(c2)OCO3)cc1 (stereo not given)	-1	-2	6	5	.	.
COc1ccccc1/C=N/N(C(C)=O)c1nc(-c2ccc(F)cc2)cs1	7	0	12	-6	.	.
COc1ccccc1N1CCN(C(=O)c2oc3ccccc3c2C)CC1	25	0	-5	-1	.	.
O=C(CCCCCn1c(=S)[nH]c2ccc(N3CCOCC3)cc2c1=O)NCc1ccccc1	8	12*	23	1	7	3
CC(C)CSc1nc2c(c(=O)[nH]c(=O)n2C)n1CC(O)COc1cccc2ccccc12 (stereo not given)	-6	14*	7	1	3	5
O=C(COc1ccc2c(c1)OCO2)Nc1ccc2c(c1)oc1ccccc12	5	22*	0	0	21*	3
COc1cccc(N2CCN(C(=O)CNC(=O)c3sc4ccccc4c3Cl)CC2)c1	-13	70*	-4	3	3	3
C/C(N)=C(/C#N)C(=O)CSc1nnc(-c2ccc(OC(F)F)cc2)o1	3	1	11	0	.	.
COc1cc(Cl)c(C)cc1NC(=O)CN1CCN(C(=O)c2cccs2)CC1	4	0	2	0	.	.
COCCn1nnnc1CN1CCC(C)CC1	-7	0	3	-1	.	.
O=C(Nc1c(Cl)cccc1Cl)c1ccc(-c2ccccc2)cc1	14	21*	-1	-2	-1	11
O=C(Nc1cccc(C(F)(F)F)c1)c1cc(-c2ccc(F)cc2)on1	22	16*	5	4	6	4
CN(C)CCCN(C(=O)c1cc2cc([N+](=O)[O-])ccc2s1)c1nc2cc3c(cc2s1)OCCO3	-14	35*	-5	-10	25*	17
CCSc1nc2c(c(=O)[nH]c(=O)n2C)n1CC(O)COc1ccccc1 (stereo not given)	-21	1	23	4	.	.
O=C1NC[C@H](Cc2ccccc2)N(C[C@H]2CCCN2C[C@H](Cc2ccccc2)N2C[C@H](Cc3ccc(O)cc3)N(CC3CCCCCC3)C(=O)C2=O)C1=O	2	1	4	4	.	.
O=C(CNC(=S)NC(=O)c1ccc(Cl)cc1)c1ccccc1	5	12*	-1	7	2	3
Cc1ccc(C(C)C)c(OCc2nnc(SCC(=O)Nc3ncc(C)s3)n2C)c1	-3	13*	-2	7	6	7
COc1ccc(/C=C2/SC(=S)N(CCCC(=O)Nc3ccc(O)cc3)C2=O)cc1	11	12*	5	-1	7	4
